Active and inactive are the calls of the source.
What was measured:
[1] = target: T1, Serine/threonine-protein kinase 4 (Homo sapiens) (UniProt Q13043); assay: Binding affinity to STK4 in human NCI-H23 cells at 1 uM by mass spectrometry based pull down assay; type: cell-based
T1 sequence (whole entry): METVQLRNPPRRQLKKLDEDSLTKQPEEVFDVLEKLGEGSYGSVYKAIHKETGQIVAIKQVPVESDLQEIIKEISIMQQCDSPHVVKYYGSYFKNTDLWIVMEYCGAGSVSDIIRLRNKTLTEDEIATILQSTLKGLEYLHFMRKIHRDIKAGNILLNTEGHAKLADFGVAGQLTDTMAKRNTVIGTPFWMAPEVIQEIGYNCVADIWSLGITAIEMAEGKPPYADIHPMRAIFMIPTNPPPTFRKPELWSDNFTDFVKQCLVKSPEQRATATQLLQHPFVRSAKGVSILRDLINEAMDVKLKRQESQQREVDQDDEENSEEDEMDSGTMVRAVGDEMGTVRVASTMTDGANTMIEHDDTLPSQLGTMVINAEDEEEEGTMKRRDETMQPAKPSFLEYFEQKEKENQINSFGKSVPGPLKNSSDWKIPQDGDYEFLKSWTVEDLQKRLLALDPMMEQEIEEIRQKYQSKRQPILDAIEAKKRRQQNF

[2] = target: MAP kinase-interacting serine/threonine-protein kinase 2 (Homo sapiens) (UniProt Q9HBH9); assay: Binding affinity to MKNK2 in human NCI-H358 cells at 1 uM by mass spectrometry based pull down assay; type: cell-based
[3] = target: DNA replication licensing factor MCM4 (Homo sapiens) (UniProt P33991); assay: Binding affinity to MCM4 in human NCI-H358 cells at 1 uM by mass spectrometry based pull down assay; type: cell-based
[4] = target: ATP-dependent 6-phosphofructokinase, liver type (Homo sapiens) (UniProt P17858); assay: Binding affinity to PFKL in human NCI-H23 cells at 1 uM by mass spectrometry based pull down assay; type: cell-based
Sequence of ATP-dependent 6-phosphofructokinase, liver type (Homo sapiens) (P17858 whole entry): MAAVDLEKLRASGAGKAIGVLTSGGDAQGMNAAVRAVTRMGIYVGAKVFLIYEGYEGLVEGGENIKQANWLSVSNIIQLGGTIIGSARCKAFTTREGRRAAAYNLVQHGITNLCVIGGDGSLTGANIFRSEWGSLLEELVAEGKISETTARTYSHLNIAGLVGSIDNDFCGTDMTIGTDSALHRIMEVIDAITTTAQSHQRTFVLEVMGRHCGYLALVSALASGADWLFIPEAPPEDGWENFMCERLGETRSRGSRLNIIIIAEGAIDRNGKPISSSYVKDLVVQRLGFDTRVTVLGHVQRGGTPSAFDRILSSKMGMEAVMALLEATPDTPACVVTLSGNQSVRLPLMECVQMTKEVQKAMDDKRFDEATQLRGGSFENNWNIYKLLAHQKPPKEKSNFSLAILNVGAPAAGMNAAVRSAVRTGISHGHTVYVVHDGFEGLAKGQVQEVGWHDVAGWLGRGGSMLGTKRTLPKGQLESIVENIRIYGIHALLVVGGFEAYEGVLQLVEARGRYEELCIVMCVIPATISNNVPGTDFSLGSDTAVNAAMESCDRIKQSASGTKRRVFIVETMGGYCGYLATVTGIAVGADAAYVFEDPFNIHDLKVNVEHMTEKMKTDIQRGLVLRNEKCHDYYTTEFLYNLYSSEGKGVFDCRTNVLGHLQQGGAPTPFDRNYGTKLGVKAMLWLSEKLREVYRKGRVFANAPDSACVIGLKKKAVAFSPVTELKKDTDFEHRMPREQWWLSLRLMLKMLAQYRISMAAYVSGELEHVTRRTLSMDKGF

[5] = target: TGF-beta-activated kinase 1 and MAP3K7-binding protein 3 (Homo sapiens) (UniProt Q8N5C8); assay: Binding affinity to TAB3 in human NCI-H23 cells at 1 uM by mass spectrometry based pull down assay; type: cell-based
[6] = target: T2, Dual specificity mitogen-activated protein kinase kinase 4 (Homo sapiens) (UniProt P45985); assay: Binding affinity to MAP2K4 in human NCI-H23 cells at 1 uM by mass spectrometry based pull down assay; type: cell-based
T2 sequence (whole entry): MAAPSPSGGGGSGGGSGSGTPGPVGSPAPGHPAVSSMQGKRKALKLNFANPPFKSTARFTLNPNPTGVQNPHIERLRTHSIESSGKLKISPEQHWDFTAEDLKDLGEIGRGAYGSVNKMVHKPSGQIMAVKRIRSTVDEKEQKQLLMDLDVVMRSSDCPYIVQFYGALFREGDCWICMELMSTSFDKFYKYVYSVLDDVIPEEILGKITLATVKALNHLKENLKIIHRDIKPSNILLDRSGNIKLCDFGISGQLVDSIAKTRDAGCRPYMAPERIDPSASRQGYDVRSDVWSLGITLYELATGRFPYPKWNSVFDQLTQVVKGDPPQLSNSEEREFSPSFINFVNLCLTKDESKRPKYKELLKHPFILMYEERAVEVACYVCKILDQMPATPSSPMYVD

[7] = target: Clathrin heavy chain 1 (Homo sapiens) (UniProt Q00610); assay: Binding affinity to CLTC in human NCI-H23 cells at 1 uM by mass spectrometry based pull down assay; type: cell-based
Sequence of Clathrin heavy chain 1 (Homo sapiens) (Q00610 whole entry): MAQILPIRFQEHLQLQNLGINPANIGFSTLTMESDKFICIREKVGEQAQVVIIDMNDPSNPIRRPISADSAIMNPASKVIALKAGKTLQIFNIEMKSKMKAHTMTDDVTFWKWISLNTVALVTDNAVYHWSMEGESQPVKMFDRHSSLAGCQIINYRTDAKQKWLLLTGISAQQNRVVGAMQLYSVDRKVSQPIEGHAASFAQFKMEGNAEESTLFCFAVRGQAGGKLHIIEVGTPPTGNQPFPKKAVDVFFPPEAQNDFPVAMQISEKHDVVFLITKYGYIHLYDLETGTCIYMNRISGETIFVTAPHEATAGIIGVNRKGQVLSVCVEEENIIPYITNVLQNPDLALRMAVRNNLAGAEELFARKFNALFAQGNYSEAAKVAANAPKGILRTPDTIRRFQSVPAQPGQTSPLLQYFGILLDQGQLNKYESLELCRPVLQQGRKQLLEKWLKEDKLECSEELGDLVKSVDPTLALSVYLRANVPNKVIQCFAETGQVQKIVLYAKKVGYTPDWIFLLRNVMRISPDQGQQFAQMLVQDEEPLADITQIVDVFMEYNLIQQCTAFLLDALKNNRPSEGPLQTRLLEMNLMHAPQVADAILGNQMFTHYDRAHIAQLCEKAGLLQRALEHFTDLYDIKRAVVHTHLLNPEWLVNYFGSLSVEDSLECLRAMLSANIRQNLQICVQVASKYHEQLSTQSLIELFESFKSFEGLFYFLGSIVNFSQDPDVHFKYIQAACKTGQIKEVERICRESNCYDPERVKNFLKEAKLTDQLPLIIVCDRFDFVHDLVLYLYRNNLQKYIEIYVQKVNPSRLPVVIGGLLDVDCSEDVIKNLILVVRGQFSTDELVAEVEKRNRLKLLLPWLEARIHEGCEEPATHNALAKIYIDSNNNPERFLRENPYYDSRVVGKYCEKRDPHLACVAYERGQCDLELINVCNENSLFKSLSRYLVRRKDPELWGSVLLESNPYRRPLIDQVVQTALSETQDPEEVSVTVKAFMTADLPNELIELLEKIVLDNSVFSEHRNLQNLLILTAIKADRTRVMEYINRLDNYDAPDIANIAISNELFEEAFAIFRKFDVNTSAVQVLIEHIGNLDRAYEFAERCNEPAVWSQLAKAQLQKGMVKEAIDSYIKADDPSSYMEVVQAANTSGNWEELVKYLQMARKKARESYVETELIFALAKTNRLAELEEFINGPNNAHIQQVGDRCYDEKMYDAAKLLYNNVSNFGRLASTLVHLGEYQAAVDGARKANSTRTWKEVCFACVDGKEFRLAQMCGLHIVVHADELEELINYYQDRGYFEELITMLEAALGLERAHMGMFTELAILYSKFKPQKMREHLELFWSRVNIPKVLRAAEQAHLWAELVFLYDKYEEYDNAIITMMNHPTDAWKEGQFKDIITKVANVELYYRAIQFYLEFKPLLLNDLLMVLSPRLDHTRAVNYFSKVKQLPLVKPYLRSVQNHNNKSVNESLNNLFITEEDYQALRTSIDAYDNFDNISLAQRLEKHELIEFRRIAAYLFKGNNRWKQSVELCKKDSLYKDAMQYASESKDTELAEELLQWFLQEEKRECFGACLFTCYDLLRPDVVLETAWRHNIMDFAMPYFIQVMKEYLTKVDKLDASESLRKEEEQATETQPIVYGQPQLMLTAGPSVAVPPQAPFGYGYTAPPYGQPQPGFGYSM

[8] = target: AP-2 complex subunit alpha-1 (Homo sapiens) (UniProt O95782); assay: Binding affinity to AP2A1 in human NCI-H358 cells at 1 uM by mass spectrometry based pull down assay; type: cell-based
[9] = target: T3, Dual specificity mitogen-activated protein kinase kinase 6 (Homo sapiens) (UniProt P52564); assay: Binding affinity to MAP2K6 in human NCI-H358 cells at 1 uM by mass spectrometry based pull down assay; type: cell-based
T3 sequence (whole entry): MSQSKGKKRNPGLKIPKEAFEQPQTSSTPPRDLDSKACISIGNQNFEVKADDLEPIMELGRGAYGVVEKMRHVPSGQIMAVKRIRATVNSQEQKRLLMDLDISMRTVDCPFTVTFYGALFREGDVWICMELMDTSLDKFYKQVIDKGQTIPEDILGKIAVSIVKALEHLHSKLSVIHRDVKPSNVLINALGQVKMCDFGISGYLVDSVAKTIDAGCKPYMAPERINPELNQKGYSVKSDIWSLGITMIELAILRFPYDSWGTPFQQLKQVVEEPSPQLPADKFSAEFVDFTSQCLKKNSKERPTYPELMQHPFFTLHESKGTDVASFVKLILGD

[10] = target: Dual specificity mitogen-activated protein kinase kinase 1 (Homo sapiens) (UniProt Q02750); assay: Binding affinity to MAP2K1 in human NCI-H23 cells at 1 uM by mass spectrometry based pull down assay; type: cell-based
[11] = target: Lysine--tRNA ligase (Homo sapiens) (UniProt Q15046); assay: Binding affinity to KARS in human NCI-H358 cells at 1 uM by mass spectrometry based pull down assay; type: cell-based
[12] = target: Proteasome subunit beta type-6 (Homo sapiens) (UniProt P28072); assay: Binding affinity to PSMB6 in human NCI-H23 cells at 1 uM by mass spectrometry based pull down assay; type: cell-based
Sequence of Proteasome subunit beta type-6 (Homo sapiens) (P28072 whole entry): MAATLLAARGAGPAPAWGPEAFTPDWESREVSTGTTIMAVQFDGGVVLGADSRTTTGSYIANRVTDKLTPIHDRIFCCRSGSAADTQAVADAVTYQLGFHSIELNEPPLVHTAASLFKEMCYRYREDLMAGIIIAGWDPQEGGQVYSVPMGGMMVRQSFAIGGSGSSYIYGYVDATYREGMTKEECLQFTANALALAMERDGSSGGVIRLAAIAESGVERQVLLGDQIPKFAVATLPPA

[13] = target: Filamin-B (Homo sapiens) (UniProt O75369); assay: Binding affinity to FLNB in human NCI-H358 cells at 1 uM by mass spectrometry based pull down assay; type: cell-based
[14] = target: Serine/threonine-protein kinase 36 (Homo sapiens) (UniProt Q9NRP7); assay: Inhibition of human STK36 (1 to 271 residues) expressed in bacterial expression system assessed as enzyme activity at 1 uM by KINOMEScan assay relative to control; set-up: scale not given: the % may be the effect or the level left
Sequence of Serine/threonine-protein kinase 36 (Homo sapiens) (Q9NRP7 whole entry, the tested form may be a part): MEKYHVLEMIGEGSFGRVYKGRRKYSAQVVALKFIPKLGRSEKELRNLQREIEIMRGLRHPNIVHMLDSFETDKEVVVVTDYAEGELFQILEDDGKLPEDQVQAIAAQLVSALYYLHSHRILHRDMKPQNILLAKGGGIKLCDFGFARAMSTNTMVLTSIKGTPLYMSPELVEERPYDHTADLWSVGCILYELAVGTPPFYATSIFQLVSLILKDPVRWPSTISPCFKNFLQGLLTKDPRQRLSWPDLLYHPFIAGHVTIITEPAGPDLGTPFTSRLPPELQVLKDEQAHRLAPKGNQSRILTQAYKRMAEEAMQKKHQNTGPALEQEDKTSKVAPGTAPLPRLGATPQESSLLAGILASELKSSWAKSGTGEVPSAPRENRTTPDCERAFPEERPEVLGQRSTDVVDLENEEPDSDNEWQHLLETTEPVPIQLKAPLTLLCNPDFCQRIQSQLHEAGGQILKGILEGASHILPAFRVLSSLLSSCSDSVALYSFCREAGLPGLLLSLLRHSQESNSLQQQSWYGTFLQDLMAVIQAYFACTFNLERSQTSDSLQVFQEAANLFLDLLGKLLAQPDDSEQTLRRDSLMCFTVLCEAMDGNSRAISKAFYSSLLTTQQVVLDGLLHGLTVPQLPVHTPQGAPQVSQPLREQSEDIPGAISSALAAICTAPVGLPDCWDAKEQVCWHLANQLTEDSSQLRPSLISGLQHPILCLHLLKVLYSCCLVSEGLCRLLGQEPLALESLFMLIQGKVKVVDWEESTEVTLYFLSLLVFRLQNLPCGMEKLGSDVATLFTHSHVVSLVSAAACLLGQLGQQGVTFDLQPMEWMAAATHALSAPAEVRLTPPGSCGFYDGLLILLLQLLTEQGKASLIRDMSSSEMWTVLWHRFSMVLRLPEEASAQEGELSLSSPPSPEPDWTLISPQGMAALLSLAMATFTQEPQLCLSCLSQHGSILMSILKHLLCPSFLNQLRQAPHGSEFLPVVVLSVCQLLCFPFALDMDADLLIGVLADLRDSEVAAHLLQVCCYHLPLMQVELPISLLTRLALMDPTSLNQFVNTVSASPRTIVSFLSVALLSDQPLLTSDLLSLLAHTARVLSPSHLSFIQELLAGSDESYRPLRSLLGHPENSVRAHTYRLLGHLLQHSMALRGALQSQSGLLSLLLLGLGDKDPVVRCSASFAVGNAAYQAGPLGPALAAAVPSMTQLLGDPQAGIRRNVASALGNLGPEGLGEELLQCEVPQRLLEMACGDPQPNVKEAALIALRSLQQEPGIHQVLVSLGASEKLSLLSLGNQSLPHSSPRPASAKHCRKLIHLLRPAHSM
In short: (§1)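 In vitro ATP-site competition binding assay across a panel of 456 kinases, with compound tested at 1 and 10 μM.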

[15] = target: Receptor-type tyrosine-protein kinase FLT3 (Homo sapiens) (UniProt P36888); assay: Inhibition of human FLT3 (592 to 969 residues) expressed in bacterial expression system assessed as enzyme activity at 10 uM by KINOMEScan assay relative to control; set-up: scale not given: the % may be the effect or the level left; in short: as §1
Sequence of Receptor-type tyrosine-protein kinase FLT3 (Homo sapiens) (P36888 whole entry, the tested form may be a part): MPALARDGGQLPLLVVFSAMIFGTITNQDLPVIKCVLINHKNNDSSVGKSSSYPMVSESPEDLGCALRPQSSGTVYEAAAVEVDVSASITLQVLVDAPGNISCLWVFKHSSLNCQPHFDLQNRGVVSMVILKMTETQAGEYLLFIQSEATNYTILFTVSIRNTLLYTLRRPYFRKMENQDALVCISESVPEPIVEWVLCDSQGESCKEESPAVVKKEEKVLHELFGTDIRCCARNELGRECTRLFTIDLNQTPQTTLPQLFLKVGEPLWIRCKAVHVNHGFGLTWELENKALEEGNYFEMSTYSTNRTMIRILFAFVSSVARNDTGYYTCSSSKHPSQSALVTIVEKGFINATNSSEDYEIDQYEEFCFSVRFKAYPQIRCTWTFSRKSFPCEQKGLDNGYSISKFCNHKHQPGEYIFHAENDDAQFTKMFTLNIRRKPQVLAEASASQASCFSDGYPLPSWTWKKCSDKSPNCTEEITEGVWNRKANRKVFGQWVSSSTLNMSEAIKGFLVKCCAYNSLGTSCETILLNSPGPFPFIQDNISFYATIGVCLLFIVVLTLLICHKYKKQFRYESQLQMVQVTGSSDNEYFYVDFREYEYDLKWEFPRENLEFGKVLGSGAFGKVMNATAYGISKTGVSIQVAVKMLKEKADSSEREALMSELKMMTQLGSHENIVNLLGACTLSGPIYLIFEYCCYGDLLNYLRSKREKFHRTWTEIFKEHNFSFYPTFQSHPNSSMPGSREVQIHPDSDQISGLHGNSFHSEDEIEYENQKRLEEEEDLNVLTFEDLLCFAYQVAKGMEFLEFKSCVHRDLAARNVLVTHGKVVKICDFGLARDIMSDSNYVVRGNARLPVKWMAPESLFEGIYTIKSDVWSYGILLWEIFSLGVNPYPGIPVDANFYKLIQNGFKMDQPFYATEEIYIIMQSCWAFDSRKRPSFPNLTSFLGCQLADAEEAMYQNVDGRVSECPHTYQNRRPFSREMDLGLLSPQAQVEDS

Measured: Activity

C=CC(=O)Nc1ccccc1Nc1nc(Nc2ccc(N3CCN(CCOCCOCCOCCNC(=O)CCCC[C@@H]4SC[C@@H]5NC(=O)N[C@@H]54)CC3)cc2)ncc1Cl
not listed: [14] | [15]
active: all other assays above

COc1cc(O)c2c(c1)/C=C/C[C@H](O)[C@H](O)C(=O)/C=C\C[C@H](C)OC2=O
7.1%: [14]
0.55%: [15]

Source: ChEMBL document CHEMBL4118021, “Studies of TAK1-centered polypharmacology with novel covalent TAK1 inhibitors” (Bioorg Med Chem, 2017)
